# Measured values pooled from the literature.
# Each line is one published result; the experiments were not run side by side.
# Target: SRSF protein kinase 2 (SRPK2, Homo sapiens, UniProt P78362)
SMILES,assay,setting,remaining binding [%]
COc1cnc(Nc2cccc(S(N)(=O)=O)c2)nc1N1CCN(c2ccccc2)CC1,"binding, competition with immobilised ligand",1 µM,87
c1cnn2ncc(-c3ccnc(N4CCC45COC5)n3)c2c1,binding,1 µM,70
Cc1c(NC(=O)c2cc(C(N)=O)nc3cc(F)ccc23)c(C(F)(F)F)nn1Cc1ccc(C(C)(C)C)cc1,"cell-free assay, competition with immobilised ligand",1 µM,97
N[C@H]1CCN(c2nccc(-c3cnn4ncccc34)n2)C1,binding,1 µM,62
CCOC(=O)c1cc2cc(-c3cc(C(=O)NCc4ccc(C(=O)O)cc4)nn3C)ccc2[nH]1,"cell-free assay, competition with immobilised ligand",0.1 µM,100
COc1ncc2cc3ccccc3nc2c1C#N,"cell-free assay, competition with immobilised ligand",5 µM,100
FC(F)(F)Oc1cccc(-c2cnc3ccc(-c4ccncc4)nn23)c1,"binding, competition with immobilised ligand",5 µM,66
CN(C)c1nccc(-c2cnn3ncccc23)n1,binding,1 µM,100
O=C1NC(c2ccccn2)Sc2ccccc21 (stereo not drawn),"cell-free assay, competition with immobilised ligand",1 µM,100
Cc1cnc(Nc2ccc(C(=O)N3CCC(N4CCCC4)CC3)cc2)nc1-c1cc2ccccc2s1,"binding, competition with immobilised ligand",1 µM,100
CC(=O)C1=C(C)N(c2cccc(C(F)(F)F)c2)C(=O)N[C@@H]1c1ccc(C#N)nc1,"cell-free assay, competition with immobilised ligand",1 µM,100
CNC(=O)[C@@H]1CC[C@@H](n2c(-c3ccc4cnccc4c3)nc3ccc(C(=O)NCc4cccc(C(N)=O)c4)cc32)C1,"binding, competition with immobilised ligand",1 µM,100
CC1CCCN1c1nccc(-c2cnn3ncccc23)n1 (stereo not drawn),binding,1 µM,100
O=C(NCCCN1CCOCC1)c1ccc(Nc2ncc(Cl)c(-c3ccc(Cl)s3)n2)cc1,"binding, competition with immobilised ligand",1 µM,75
CC1=C(C#N)C(c2ccc3c(c2)c(NC(=O)c2ccccc2C)nn3C)C(C#N)=C(C)N1,"cell-free assay, competition with immobilised ligand",1 µM,88
O=C(c1ccc(Nc2ncc(Cl)c(-c3ccc(Cl)s3)n2)cc1)N1CCC(N2CCCC2)CC1,"binding, competition with immobilised ligand",1 µM,89
CCN1CCN(Cc2ccc(C(=O)Nc3ccc(C)c(Oc4ccc5c(c4)CC(=O)N5)c3)cc2C(F)(F)F)CC1,"binding, competition with immobilised ligand",1 µM,100
C[C@H]1CCN(c2nccc(-c3cnn4ncccc34)n2)C1,binding,1 µM,93
Cc1nc(Cc2cccc(C(F)(F)F)c2)sc1-c1ccc(C(N)=O)nc1,"cell-free assay, competition with immobilised ligand",1 µM,100
O=C(NCC1CCOCC1)c1n[nH]cc1NC(=O)c1c(F)cccc1F,"binding, competition with immobilised ligand",1 µM,84
COc1ccnn2ncc(-c3ccnc(N(C)C)n3)c12,binding,1 µM,100
